One series relates to patients. The settings on record: cited from earlier work; for Associated clinical toxicities: Table 1.
A further series deals with zebrafish embryos. The experiment in a line: Zebrafish toxicity assay. Type of series: in vivo. The settings on record: for gross morphological changes (in words): zebrafish larvae, exposure to 96 hours. A digest of the protocol: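 Wild-type embryos at 24 hpf, bath-exposed in distilled water (pH 6.8–8) at 28°C with solutions renewed every 24 h. Naïve and 0.1% DMSO vehicle controls were included. Five concentrations, spacing factor 2, within solubility limits; 12 embryos per concentration per replicate; three independent experiments. Toxicity scored at 48 and 96 hpf; NOEC/LOEC derived experimentally; LC50 from pooled mortality via sigmoidal fit.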

The test system of series [1] is subintestinal vessels (SIVs) of zebrafish embryos. The experiment in a line: Zebrafish subintestinal vessel angiogenesis assay. Type of series: in vivo. The conditions noted are these: for effect on SIV angiogenesis (in words): zebrafish embryos.
Series [2] can be described thus: Compound precipitation in the test medium. In kind it is physicochemical. The settings on record: test medium of the zebrafish assays (distilled water, 0.1% DMSO).
The test system of series [3] is human primary endothelial cells. The conditions noted are these: cited from earlier work.
Another series has as its system VEGFR. The conditions noted are these: read-out: VEGFR inhibition IC50; biochemical assays; cited from earlier work.
In series [4] the test system is chick chorioallantoic membrane. The conditions noted are these: cited from earlier work.
Series [5] deals with mouse dorsal air sac model. The conditions noted are these: cited from earlier work.
The mark [6] stands for this setting: patients enrolled in clinical trial.
The mark [7] stands for this setting: concentration not given, 96 hpf.

For orientation: IC50 means the concentration at which inhibition is half-maximal.

“Also recorded” adds a separate entry of the source.

Take `COc1cc2nccc(Oc3ccc(NC(=O)C4(C(=O)Nc5ccc(F)cc5)CC4)cc3)c2cc1OC` [Cabozantinib]: the Associated clinical toxicities result with patients is “Multiple systemic toxicities”.
Consider `COc1ccc(/C=C\c2cc(OC)c(OC)c(OC)c2)cc1O` [Combretastatin], for which the “gross morphological changes (in words)” value in the series on zebrafish embryos was “coagulation of zebrafish embryos”. Further, the Associated clinical toxicities entry in the series with patients is on record as “Multiple systemic toxicities”. Further, the “effect on SIV angiogenesis (in words)” value in series [1] (96 hpf) is “lack of anti-angiogenic activity”; in series [1] (96 hpf, listed as combretastatin), “Angiogenesis inhibition was not demonstrated”.
On to `C#Cc1cccc(Nc2ncnc3cc(OCCOC)c(OCCOC)cc23)c1` [Erlotinib], for which the “concentration beyond which the compound precipitated” value in series [2] is greater than 1 µM. The Associated clinical toxicities result in the series with patients is listed as “Multiple systemic toxicities”. Besides, in series [1] (1 μM, 96 hpf), the “decrease in the number of SIVs within the basket” value was “no effect” and the “regression in SIV length” value worked out at 10%. In addition, the “effect on SIV angiogenesis (in words)” value in series [1] (96 hpf) is reported as “Angiogenesis inhibition was not demonstrated”.
Consider `CN1CC[C@H](c2c(O)cc(O)c3c(=O)cc(-c4ccccc4Cl)oc23)[C@H](O)C1` [Flavopiridol], for which, in the series on zebrafish embryos, the “gross morphological changes (in words)” value was “multiple sub-lethal toxicities like yolk-sac edema, nonprogressive pericardial edema, bent notochord, and jaw deformity; also recorded: Widespread tissue necrosis; also recorded: multiple pathological changes like jaw deformity, pericardial edema, notochord deformity, and patchy necrosis”. Moreover, in the series with patients, the Associated clinical toxicities entry is “Multiple systemic toxicities”; the “toxicities in clinical trials” value is “tumor lysis syndrome and febrile neutropenia”. In addition, in series [1] (2 μM, 96 hpf), the “decrease in the number of SIVs” value came to 72% and the “regression in SIV length” value stood at 38%. The “effect on SIV length and basket (in words)” value in series [1] (2 μM, lectin staining at 72 hpf, Figure 2C) is on record as “Partial regression of SIVs”. In addition, the “effective anti-angiogenic concentration range (in words)” value in series [3] is recorded as “effective at micromolar concentrations”.
For the compound `Cc1ccc(Nc2nccc(N(C)c3ccc4c(C)n(C)nc4c3)n2)cc1S(N)(=O)=O` [Pazopanib], the Associated clinical toxicities result in the series with patients was “Cardiotoxicity”.
`CNC(=O)c1cc(Oc2ccc(NC(=O)Nc3ccc(Cl)c(C(F)(F)F)c3)c(F)c2)ccn1` [Regorafenib]: the “gross morphological changes (in words)” value in the series on zebrafish embryos is “nonprogressive pericardial edema in all the embryos subjected to treatment (ie, 36/36)”. For the same compound, the IC50 with VEGFR is 13 to 46 nM. Further, in series [1] (96 hpf), the “concentration giving complete regression of SIVs” value was less than 1 µM and the “effect on SIV angiogenesis (in words)” value is “complete inhibition of SIV angiogenesis”. Besides, in series [4], the “concentration with significant angiogenesis inhibition in the in vivo CAM assay” value is 1 to 3 µM.
`Cc1cc(C)c(/C=C2\C(=O)Nc3ccccc32)[nH]1` [SU5416]: in the series on zebrafish embryos, the “gross morphological changes (in words)” value was “multiple gross morphological abnormalities like yolk-sac edema, shortened body axis, bent notochord, jaw deformity, blood pooling, and un-inflated swim bladder”. In the series with patients, the Associated clinical toxicities entry is on record as “Multiple systemic toxicities”. Moreover, in series [1] (1 μM, 96 hpf), the “decrease in the number of SIVs within the basket” value is reported as 85% and the “regression in SIV length” value is reported as 38%. Moreover, the “effect on SIV angiogenesis (in words)” value in series [1] (96 hpf) was “incomplete SIV regression”.
Take `CNC(=O)c1cc(Oc2ccc(NC(=O)Nc3ccc(Cl)c(C(F)(F)F)c3)cc2)ccn1` [Sorafenib]: in the series on zebrafish embryos, the “gross morphological changes (in words)” value is “nonprogressive pericardial edema in all the embryos subjected to treatment (ie, 36/36)”. In addition, the Associated clinical toxicities entry in the series on patients is listed as “Cardiotoxicity”. In series [1] (96 hpf), the “concentration giving complete regression of SIVs” value is less than 1 µM and the “effect on SIV angiogenesis (in words)” value is “complete inhibition of SIV angiogenesis”. In addition, the “concentration with significant angiogenesis inhibition in the in vivo CAM assay” value in series [4] is 1 to 3 µM.
Consider `CCN(CC)CCNC(=O)c1c(C)[nH]c(/C=C2\C(=O)Nc3ccc(F)cc32)c1C` [Sunitinib], for which the Associated clinical toxicities entry in the series with patients was “Cardiotoxicity”. Moreover, in the series on patients (setting [6]), the “patients with congestive cardiac failure” value was 11% and the “patients with decrease in left ventricular ejection fraction” value is 28%.
As for `Cc1ccc(C(=O)Nc2ccc(S(=O)(=O)O)c3cc(S(=O)(=O)O)cc(S(=O)(=O)O)c23)cc1NC(=O)c1cccc(NC(=O)Nc2cccc(C(=O)Nc3cc(C(=O)Nc4ccc(S(=O)(=O)O)c5cc(S(=O)(=O)O)cc(S(=O)(=O)O)c45)ccc3C)c2)c1` [Suramin], in the series with zebrafish embryos (96 hpf), the “LC50 fold higher than the other multikinase inhibitors” value was “about 200 fold”. For the same compound, in the series on zebrafish embryos, the “gross morphological changes (in words)” value was “multiple sub-lethal toxicities like yolk-sac edema, nonprogressive pericardial edema, bent notochord, and jaw deformity; also recorded: multiple pathological changes like jaw deformity, pericardial edema, notochord deformity, and patchy necrosis”. Moreover, in the series on patients, the Associated clinical toxicities entry is listed as “Multiple systemic toxicities”; the “toxicities in clinical trials” value was “neutropenia, neurological dysfunction, and development of renal insufficiency”. In series [1] (setting [7]), the “inhibition of vessels within the angiogenic basket” value is 45% and the “regression / decrease in SIV length” value was 30%. Further, in series [4], the “concentration inhibiting angiogenesis in the CAM assay” value was 7 µM and the “fold higher concentration than VEGFR inhibitors in the CAM assay” value was 7 fold. In series [3], the “effective anti-angiogenic concentration range (in words)” value was “effective at micromolar concentrations”.
Take `CO[C@@H]1[C@H](OC(=O)NC(=O)CCl)CC[C@]2(CO2)[C@H]1[C@@]1(C)O[C@@H]1CC=C(C)C` [TNP-470]: the “gross morphological changes (in words)” value in the series on zebrafish embryos is “abnormal notochord morphology”. Further, the “regression / decrease in SIV length” value in series [1] (setting [7]) is recorded as 20%–30%. The “effect on SIV angiogenesis (in words)” value in series [1] (96 hpf) is “formation of aberrant SIV extensions”. In series [4], the “concentration inhibiting angiogenesis in the CAM assay” value is 100 to 125 µM and the “fold higher concentration than VEGFR inhibitors in the CAM assay” value is given as 100 fold. The toxicity limiting effectiveness entry in series [5] is reported as “severe weight loss”.
With `O=C1CCC(N2C(=O)c3ccccc3C2=O)C(=O)N1` (stereo not shown) [Thalidomide], in the series with zebrafish embryos (Figure S3), the “absence of fin development” value amounted to 100%. For the same compound, the “concentration with reduction of otolith size and altered fin development” value in the series with zebrafish embryos (zebrafish embryos) was greater than 300 µM. The “gross morphological changes (in words)” value in the series with zebrafish embryos was “did not result in gross morphological changes with respect to notochord development and development of cardiac edema”. Besides, the Associated clinical toxicities entry in the series on patients is “Teratogenic”. For the same compound, the “regression / decrease in SIV length” value in series [1] (setting [7]) is reported as 20%–30%. The “anti-angiogenic effect in the CAM assay (in words)” value in series [4] is reported as “does not exhibit anti-angiogenic effects”. In addition, the “effective anti-angiogenic concentration range (in words)” value in series [3] is “effective at micromolar concentrations”.
Turning to `COc1cc2nccc(Oc3ccc(NC(=O)Nc4cc(C)on4)c(Cl)c3)c2cc1OC` [Tivozanib], the “improvement of progression-free survival” value in the series on patients (patients with renal cell carcinoma) is on record as roughly 12 months. The “concentration giving complete regression in SIVs” value in series [1] (96 hpf) turned out to be 5 nM.
`COc1cc2c(Nc3ccc(Br)cc3F)ncnc2cc1OCC1CCN(C)CC1` [Vandetanib]: the Associated clinical toxicities result in the series with patients is on record as “Cardiotoxicity”. For the same compound, in the series with VEGFR, the IC50 was […]. Also, the “effect on SIV angiogenesis (in words)” value in series [1] (96 hpf) is on record as “incomplete SIV regression”.
On to `Clc1ccc(Nc2nnc(Cc3ccncc3)c3ccccc23)cc1` [Vatalanib], for which the “gross morphological changes (in words)” value in the series with zebrafish embryos was “multiple gross morphological abnormalities like yolk-sac edema, shortened body axis, bent notochord, jaw deformity, blood pooling, and un-inflated swim bladder”. For the same compound, the Associated clinical toxicities result with patients is listed as “Multiple systemic toxicities”.
Take Bevacizumab: the “gross morphological changes (in words)” value in the series with zebrafish embryos is “did not elicit dose-dependent toxicity or a consistent pathological phenotype”. Besides, the “effect on SIV angiogenesis (in words)” value in series [1] (96 hpf) is reported as “extremely variable results; also recorded: Angiogenesis inhibition was not demonstrated”.

These data come from article PMC4145829 (Drug Design, Development and Therapy, 2014).
